From PubChem
Yeast superoxide – yeast age-related superoxide inhibition as caloric restriction mimetic | S. cerevisiae aged cells, superoxide DHE fluorescence; stronger effect = lower value | superoxide response (% of plate mean), % at 10 µM | 330,000 compounds, 0.18% hits;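 active means superoxide response under a set limit, about three screen SD below normal, cut at about 65% in these data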;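 further: yeast aged for seven days with compound at 30 °C before DHE staining; 100% = average MFI of all compound-treated wells on the plate with controls excluded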
PglD inh – inhibitors of Campylobacter jejuni PglD acetyltransferase; purified PglD enzyme, DTNB colorimetric CoA detection; inhibition, % at 12.5 µM; 360,000 compounds, 0.098% hits; AID 602405; in the data active means inhibition above about 16%, passing the limit was not always enough
Ecoli rRNA inh – inhibits bacterial ribosomal RNA function over humanized ribosomes | E. coli WT GFP vs humanized-ribosome RFP mutants, fluorescence, 24 h; stronger effect = lower value; DMSO median 0, no signal -100 | GFP signal change (wild-type ribosome), % (concentration not given with the values) | 350,000 compounds, 1.6% hits;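 active means significant combined selectivity score with lowered wild-type GFP, culture density cut under 30%, mutant RFP and density less affected; inactive means any of these conditions unmet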
SUMO Mot1 rescue – SUMOylation pathway inhibition by Mot1-301 growth rescue; 320,000 compounds, 1% hits; growth rescue, % at 18.8 µM; S. cerevisiae Mot1-301 growth rescue, ATP luminescence, 38.5C; percent above DMSO median, 100 means doubled; AID 2716;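 active means every valid replicate shows activation above 250% relative to neutral control wells; inactive means the rest, any valid replicate at or below 250%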;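 further: OY570 slx delta 5 strain wells were the positive control but not used for scaling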
Cneo AK release – causes C. neoformans cell lysis. adenylate kinase release luminescence, 4 h; normalised: neutral wells 0, clomiphene wells 100. lysis activity, % at 15 µM. 360,000 compounds, 0.2% hits;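 active means mean lysis activity across replicates of at least 80%, whatever share of replicates individually reach that level; inactive means mean lysis activity below 80%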
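Assay system: Cryptococcus neoformans yeast cells / Dosing: single-point compound dose / Timing: 4 h at 37 °C static, read 1 h later / Measured by: luminescence of released adenylate kinase using an AK detection reagent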
Yeast Mot1 SUMO – SUMO pathway inhibitors in yeast Mot1-301 growth; shares compounds with SUMO Mot1 rescue; S. cerevisiae Mot1-301 galactose growth, ATP luminescence, 24 h; -100 = growth of slx-deleted rescue strain; growth activity, percent, % at 42 µM; 2,300 tested, under 10 active; AID 493004;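 active means Signal drops as the depositor expects, and the fitted half-maximal dose is no more than ten times the top valid tested dose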;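 further: more negative values mean stronger growth rescue toward the control strain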
An asterisk follows results filed as active; x = not tested or not shown; + = active, no number. Compounds with a hit are over-represented: about 2.2% of the library has one in this group of screens.

SMILES | Yeast superoxide | PglD inh | Ecoli rRNA inh | SUMO Mot1 rescue | Cneo AK release | Yeast Mot1 SUMO
CN(C)CCOC(c1ccc(Cl)cc1)c1ccccn1 (stereo not given) | 98.1 | 1.8 | x | 974.2* | 0.5 | 0.3
CC(=O)N(C)C[C@H]1Oc2cc(-c3cncnc3)ccc2S(=O)(=O)N([C@@H](C)CO)C[C@H]1C | x | 4.3 | 4.5 | x | -2.0 | x
COc1ccc(N2CC(C(=O)N3CCc4ccccc43)CC2=O)cc1 (stereo not given) | 102.9 | -1.6 | 12.0 | 449.9* | 4.9 | -0.1
CCOC(=O)C1CCCN(C(=O)/C=C/c2ccc(Cl)cc2)C1 (stereo not given) | 115.2 | x | -5.0 | 419.9* | x | -0.7
C[C@H]1CN([C@@H](C)CO)C(=O)c2cc(NC(=O)C3CC3)ccc2O[C@H]1CN(C)C(=O)NC1CCCCC1 | x | 7.9 | -0.5 | x | -1.1 | x
C[C@H](CO)N1C[C@H](C)[C@@H](CN(C)Cc2ccncc2)Oc2ncc(C#Cc3ccccn3)cc2C1=O | x | -2.9 | 0.2 | x | -1.4 | x
O=C(C1CCN(C2CC(=O)N(c3cccc(Cl)c3)C2=O)CC1)N1CCCC1 (stereo not given) | 90.6 | 1.9 | x | 416.8* | 0.2 | -1.0
CCn1cc(CCCC(=O)NCc2ccccc2OC)c2ccccc21 | 100.2 | 0.1 | -25.3 | 888.5* | 2.3 | -0.3
COC(=O)CSc1nc2ccc(C)cc2[nH]1 | 97.0 | 2.3 | x | -18.2 | -0.1 | x
CCCNC(=O)[C@H]1[C@H](CO)[C@H]2Cn3c(cccc3=O)[C@H]2N1CC1CCCC1 | x | x | 2.5 | x | x | x
Cc1ccc(NC(=O)CN(C)C(=O)c2cccc(Br)c2)cc1 | 102.3 | 2.0 | 4.2 | 694.6* | -1.0 | -0.4
COc1cc(C)c(Cl)c(C)c1S(=O)(=O)NCc1ccc2c(c1)OCO2 | 96.3 | 3.8 | x | 383.6* | 1.3 | -1.2
O=C(CSc1nnc2ccccn12)NNC(=O)c1ccc(Cl)cc1 | 124.6 | 0.9 | 17.2 | 598.7* | -0.7 | -0.4
CCOC(=O)Cn1c(C)c(Br)c(=O)c2cccc(C)c21 | 97.9 | -3.8 | x | + | 4.3 | -0.4
Fc1ccccc1-n1cc(-c2ccccc2)[nH]c1=S | 101.1 | -0.3 | -4.7 | 450.1* | 1.5 | -0.1
CC(C)N(C(=S)Nc1cccc(S(=O)(=O)N(C)C)c1)c1ccccc1 | 94.5 | 1.4 | 2.1 | 453.6* | 0.0 | 0.5
O=C1CC(c2ccccc2)Oc2cc(O)cc(O)c21 (stereo not given) | 90.8 | 3.1 | x | 8.5 | -0.4 | x
CCOc1cc(C)c(S(=O)(=O)N2CCCCC2)cc1C | 87.4 | x | -7.8 | 4.6 | x | x
COc1cccc(CNC(=O)C[C@H]2C=C[C@@H](NS(=O)(=O)c3ccccc3OC)[C@@H](CO)O2)c1 | x | x | -2.4 | x | x | x
COCC(=O)N1C[C@H]2[C@@H](c3ccccc31)[C@@H](CO)N2Cc1ccccc1Cl | x | -2.4 | -3.4 | x | 1.8 | x
CCOC(=O)C1CC(c2ccccc2)=NNC1=O (stereo not given) | 100.2 | x | 12.3 | 503.8* | x | 0.2
COc1ccc(CN(CC(=O)NCC2CCCO2)C(=O)CCC(=O)Nc2cc(C)on2)cc1 (stereo not given) | 87.7 | -6.1 | x | 391.7* | -0.3 | 0.6
Cc1ccc(N2NC(=O)/C(=C/c3ccc(-c4ccc(Cl)c(C(=O)O)c4)o3)C2=O)cc1 | 97.6 | -2.6 | 15.4 | 11.0 | -1.6 | x
COc1ccc(NC(=O)Nc2cccc3c2O[C@@H](CN(C)C(=O)Nc2c(C)noc2C)[C@H](C)CN([C@@H](C)CO)C3=O)cc1 | x | 3.3 | 0.7 | x | -1.5 | x
C=CCc1cccc(/C=N/NC(=O)C(=O)Nc2ccc(C)cc2)c1O | 119.5 | x | 31.2 | 10.3 | x | x
Cc1cc(NC(=O)CSc2ncn(-c3ccccc3)n2)no1 | 113.3 | 3.1 | x | 924.8* | -0.6 | 0.1
O=c1c2ccccc2nc(COc2ccccc2)n1/N=C/c1cn[nH]c1-c1ccccc1 | 100.3 | -0.8 | -6.1 | 647.1* | 0.0 | -0.7
COc1ccc(CN(C)C[C@H]2OCCCC[C@@H](C)Oc3ccc(NC(=O)Nc4cccc5ccccc45)cc3C(=O)N([C@@H](C)CO)C[C@@H]2C)cc1 | x | -0.2 | -3.8 | x | -2.1 | x
O=C(NC1CCCCC1)c1n[nH]c2c1CCCCC2 | 124.6 | -2.8 | 1.3 | 363.7* | -8.0 | -1.7
